# From PubChem BioAssay
# TRPC4 block: blocks the mouse TRPC4 cation channel; HEK293 TRPC4beta/mu-opioid, DAMGO-evoked Fluo4 calcium flux; stronger effect = lower value; 300,000 compounds, 0.39% hits; B-score at 10 µM;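 active means B-score over 3 SD under the library average, no early fluorescence shift, positive overall ratio signal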
#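 Material: HEK293 cells with stable TRPC4beta plus mu-opioid receptor expression / Probe or stimulus: DAMGO in two steps, submaximal then maximal / Compound: single concentration per test compound / Technique: kinetic Fluo4 fluorescence imaging of calcium influx / Read-out: per-well B score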
# TRPC6 activator: mouse TRPC6 channel activation; 310,000 compounds, 0.13% hits; HEK293-TRPC6 membrane potential dye fluorescence; stronger effect = higher value; Q61143; AID 2550; B-score at 10 µM;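 active means B-score of the integrated fluorescence ratio above library mean plus 3 SD, and starting fluorescence ratio within library mean plus 5 SD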;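 further: higher score means more depolarization so channel activation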
# Target sequence (Q61143 whole entry, looked up): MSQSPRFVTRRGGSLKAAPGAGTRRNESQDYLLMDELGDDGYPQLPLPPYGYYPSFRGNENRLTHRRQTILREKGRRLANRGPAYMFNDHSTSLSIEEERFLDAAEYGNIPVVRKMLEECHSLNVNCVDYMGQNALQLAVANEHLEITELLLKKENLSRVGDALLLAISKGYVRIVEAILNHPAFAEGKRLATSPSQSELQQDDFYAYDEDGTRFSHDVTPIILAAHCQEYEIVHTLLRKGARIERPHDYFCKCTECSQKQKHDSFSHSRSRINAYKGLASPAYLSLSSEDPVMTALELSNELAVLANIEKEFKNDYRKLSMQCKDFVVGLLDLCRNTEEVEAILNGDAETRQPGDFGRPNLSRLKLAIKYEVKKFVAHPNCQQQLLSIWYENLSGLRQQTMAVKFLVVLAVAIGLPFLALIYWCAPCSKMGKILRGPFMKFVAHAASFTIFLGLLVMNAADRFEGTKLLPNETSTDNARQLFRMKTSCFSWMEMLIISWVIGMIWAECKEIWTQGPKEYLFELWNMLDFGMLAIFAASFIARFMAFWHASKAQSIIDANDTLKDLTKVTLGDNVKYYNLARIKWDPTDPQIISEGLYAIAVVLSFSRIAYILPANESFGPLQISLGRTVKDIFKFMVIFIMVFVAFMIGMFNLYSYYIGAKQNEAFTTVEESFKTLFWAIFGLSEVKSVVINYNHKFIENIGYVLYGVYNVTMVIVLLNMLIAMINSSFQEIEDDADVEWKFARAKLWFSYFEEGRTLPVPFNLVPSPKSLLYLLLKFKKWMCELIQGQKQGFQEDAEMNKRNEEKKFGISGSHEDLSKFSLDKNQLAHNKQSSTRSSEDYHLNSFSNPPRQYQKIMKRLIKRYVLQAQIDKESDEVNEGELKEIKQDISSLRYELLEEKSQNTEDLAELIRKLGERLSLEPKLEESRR
# TRPC4 agonist: TRPC4 (mouse) channel activation | HEK293 TRPC4beta/mu-opioid, Fluo4 calcium fluorescence; stronger effect = higher value | B-score at 10 µM | 310,000 compounds, 0.49% hits | AID 2237;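 active means B-score above 5 SD of library B-scores, and initial fluorescence ratio not above library mean plus 5 SD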;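 further: positive B-score marks a calcium rise read as TRPC4 activation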
#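 Technique: kinetic Fluo4 calcium fluorescence; Test system: TRPC4beta and mu-opioid receptor HEK293 stable cells; Measure: B-scored integrated calcium fluorescence ratio; Benchmarks: low control buffer alone, high control maximal DAMGO; Schedule: 45 min room-temperature Fluo4 loading, 110 s read.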
# TRPC4 potent: allosterically enhances the mouse TRPC4 cation channel | Q9QUQ5 | 310,000 compounds, 0.42% hits | B-score at 10 µM | AID 2227 | HEK293 TRPC4beta/mu-opioid, DAMGO EC20, Fluo-4 Ca2+ flux; stronger effect = higher value;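 active means B-score of calcium response area above 5 SD of library B-scores, with initial fluorescence ratio within 5 SD of library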
# TRPC6 inh: inhibitors of mouse TRPC6 channel; Q61143; HEK293-TRPC6, membrane potential dye, ACh-evoked depolarization; stronger effect = lower value; B-score at 10 µM; 310,000 compounds, 1.1% hits; AID 2553;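 active means B-score under library mean minus 3 SD, initial fluorescence not abnormally high, positive integrated signal ratio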;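 further: B-score derived from integrated fluorescence ratio over the kinetic read; more negative B-score means stronger inhibition of depolarization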
# TRPC4 spec 2: mouse TRPC4 off-target activity of TRPC6 inhibitors, second screen; shares compounds with TRPC6 inh; HEK293 TRPC4/MOR, membrane potential dye fluorescence; channel activated by saturating DAMGO dose; inhibition, % at 10 µM; 920 compounds, 42% hits;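 active means compounds whose fluorescence signal differed from control wells by over 3 SD, either direction, in both duplicate plates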
# TRPC4 spec: mouse TRPC4 off-target activity of TRPC6 inhibitors | shares compounds with TRPC6 inh | activity change, negative = inhibition, % at 10 µM | HEK293 TRPC4/mu-opioid, membrane potential fluorescence | 920 compounds, 61% hits;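 active means rise or fall in signal beyond 3 SD of buffer-only wells in both replicate plates, either sign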;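 further: integrated kinetic ratio of fluorescence range over baseline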
# HEK293 MPD ctr 2-1: second counter-screen for TRPC6 inhibitors: parental HEK293 cells; 920 compounds, 31% hits; AID 2779; parental HEK293 membrane potential dye fluorescence; maximal acetylcholine challenge after compound addition; signal change vs control, % at 10 µM; shares compounds with TRPC6 inh;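 active means membrane potential signal moving either way by over 3 SD of the maximum-effect control, in both duplicate plates, meaning non-specific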
# HEK293 MPD ctr-1: parental HEK293 nonspecific activity of TRPC6 inhibitors; shares compounds with TRPC6 inh; parental HEK293 membrane potential dye fluorescence; membrane potential signal change, % at 10 µM; 920 compounds, 60% hits;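 active means membrane potential signal shifting up or down by more than 3 SD of buffer-only wells, on both duplicate plates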
# HEK293 MPD ctr-2: counter-screen for TRPC6 modulators: effect in parental HEK293 cells; shares compounds with TRPC6 inh; membrane potential dye fluorescence; membrane potential signal change, % at 10 µM; 2,400 compounds, 51% hits; AID 488924;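 active means membrane potential signal moves up or down beyond 5 SD from buffer-only wells, on both duplicate plates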
# HEK293 MPD ctr 2-2: second check of TRPC6 modulator effects in parental HEK293 cells | shares compounds with TRPC6 inh | membrane potential dye fluorescence; after compound, maximal acetylcholine stimulation | inhibition, % at 10 µM | 2,400 compounds, 14% hits | AID 488926;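 active means membrane potential signal drops by more than 5 SD from the mean control signal, in both duplicate plates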
# TRPC4 ctr mod: selectivity of TRPC6 modulators against mouse TRPC4; percent change from control (negative = decrease, positive = increase), % at 10 µM; shares compounds with TRPC6 inh; HEK293 TRPC4/mu-opioid, membrane potential fluorescence; 2,400 compounds, 69% hits;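 active means membrane potential signal moved up or down beyond 5 SD of buffer control wells, in both duplicate plates, actives on both sides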
# TRPC4 ctr inh 2: second check of whether TRPC6 modulators also affect mouse TRPC4; shares compounds with TRPC6 inh; 2,400 compounds, 55% hits; inhibition, % at 10 µM; HEK293 TRPC4/mu-opioid, membrane potential dye fluorescence; stimulated with maximal-effect DAMGO;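 active means drop in membrane potential signal beyond 5 SD of the control wells in both duplicate plates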;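 further: TRPC4 counter screen for TRPC6 hits run under conditions tuned for TRPC6 not TRPC4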
# TRPC6 block conf: confirmation of mouse TRPC6 inhibitors; 3,300 compounds, 43% hits; AID 488960; HEK293-TRPC6, membrane potential dye, ACh-evoked depolarization; shares compounds with TRPC6 inh; inhibition, % at 10 µM;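 active means fluorescence ratio falls more than 5 SD below the full-stimulation control mean, in both duplicate runs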;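 further: integrated fluorescence ratio of peak minus minimum over baseline after agonist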
# TRPC6 act confirm: confirmation of mouse TRPC6 activators; shares compounds with TRPC6 inh; HEK293-TRPC6 membrane potential dye fluorescence, FDSS; activation, % at 10 µM; 2,800 compounds, 11% hits; AID 488961;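 active means ratio signal rise beyond 5 SD above unstimulated control wells' mean, seen in both duplicate runs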
# Hits are given with their value; . = inactive; / = not tested or not shown. An excerpt weighted towards active compounds, which were near 2.3% of everything screened.
SMILES,TRPC4 block,TRPC6 activator,TRPC4 agonist,TRPC4 potent,TRPC6 inh,HEK293 MPD ctr-2,HEK293 MPD ctr 2-2,TRPC4 ctr mod,TRPC4 ctr inh 2,TRPC6 block conf,TRPC6 act confirm,others
Cc1nn2c(NCCCN(C)C)c3c(nc2c1-c1ccccc1)CCC3,.,.,.,.,-7.9,-167%,.,-30%,55%,.,.,
COc1ccc(-c2nc(CS(=O)CC(=O)NC3CCC(C)CC3)c(C)o2)cc1OC (configuration not stated),.,.,.,.,-6.21,.,.,13.0%,29.0%,71.0%,/,
CCOc1ccc(-c2cc(C(=O)N/N=C(\C)c3cccnc3)c3ccccc3n2)c(OCC)c1,.,.,.,.,.,/,/,/,/,/,/,
C(=N\Nc1nc(N2CCCCC2)nc(N2CCCCC2)n1)/c1c[nH]c2ccccc12,.,.,.,.,-7.9,-56%,.,-15%,42%,58%,.,
COc1ccc(NC(=O)c2cccc(N3C(=O)C4C5C=CC(C5)C4C3=O)c2)cc1Cl (configuration not stated),.,.,.,.,.,/,/,/,/,/,/,
CC(C)(C)NCc1cc(Br)ccc1OCc1cccs1,.,.,.,.,-11,/,/,/,/,99%,/,TRPC4 spec 2=39%;TRPC4 spec=64%;HEK293 MPD ctr 2-1=.;HEK293 MPD ctr-1=36%
Cc1cc(Cl)c(OCCn2ccnc2)c(Br)c1,.,.,.,.,.,/,/,/,/,/,/,
Cc1cccc(NC2=C(NCCO)C(=O)c3ccccc3C2=O)c1,.,.,.,.,-10.9,-251.5%,.,-49.5%,65.5%,52.5%,.,
Nc1ccc(O)c2c1C(=O)c1ccccc1C2=O,.,.,.,.,-8.18,-85.0%,.,-39.5%,66.5%,41.5%,.,
CN(C)CCOC(c1ccccc1)c1ccccc1 (tested in a mixture with another compound),.,.,.,.,-5.2,154%,.,26%,34%,51%,/,
OC(CCN1CCCC1)(c1ccccc1)C1CCCCC1 (configuration not stated),.,.,.,.,-8.15,/,/,/,/,79.1%,/,TRPC4 spec 2=.;TRPC4 spec=24.2%;HEK293 MPD ctr 2-1=-14.0%;HEK293 MPD ctr-1=15.3%
O=c1[nH]ncc(N2CCCC2)c1Cl,.,.,.,.,.,/,/,/,/,/,/,
Cc1cccc(CN2C(=O)c3ccccc3S(=O)(=O)c3ccc(C(=O)NCCCN4CCCC4)cc32)c1,.,.,.,.,-5.14,.,.,.,57.0%,41.0%,.,
Cc1cc(N2CCN(C)CC2)nc(N2CCOCC2)n1,.,.,.,.,-5.7,-246%,.,-44%,31%,.,.,
CC(C)CNC(=O)c1cccc(NC(=O)c2ccc(Cl)c([N+](=O)[O-])c2)c1,.,.,.,.,.,/,/,/,/,/,/,
